The source made the active and inactive calls. No cut-off for these calls is given here.
Assays:
[1] = Cytotoxicity against African green monkey Vero cells after 3 days by hemocytometry; type: cell-based; details: chlorocebus sabaeus
[2] = Cytotoxicity against human HuH7 cells infected with HCV assessed as reduction in cellular rRNA level after 96 hrs by qRT-PCR analysis; type: cell-based, Huh-7
Summary of the method: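 Huh7 toxicity was read in the same wells as the replicon assay, by extracting and amplifying cellular rRNA alongside HCV RNA.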

[3] = Cytotoxicity against human CEM cells after 6 days by trypan blue exclusion assay; type: cell-based; details: CEM (CCRF-CEM) cells
[4] = Drug metabolism in human HuH7 cells assessed as 2'-beta-C-methylguanosine-5'-triphosphate formation at 50 uM after 4 hrs by LC-MS/MS analysis; type: ADME, cell-based; details: huh-7, 4 h
Summary of the method: (§1)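 Huh7 cells incubated with 50 μM compound for 4 h at 37 °C, then washed with phosphate-buffered saline. Intracellular metabolites extracted with 70% ice-cold methanol in water and identified by LC–MS/MS, with nucleoside mono-, di- and triphosphate levels quantified.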

[5] = Cytotoxicity against human PBMC after 6 days by trypan blue exclusion assay; type: cell-based; details: PBMC (peripheral blood mononuclear cells)
[6] = tested on: Hepatitis C virus; experiment: Antiviral activity against HCV infected in HuH7 Clone B cells assessed as inhibition of viral replication after 5 days by RT-PCR method; type: functional, organism-based, Hepacivirus hominis; details: 120 h
Summary of the method: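 Huh7 cells carrying a subgenomic HCV replicon; HCV RNA extracted and amplified to measure replication inhibition. Tested up to 10 μM, and EC50 and EC90 are reported.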

[7] = Drug metabolism in human HuH7 cells assessed as formation of ((2R,3R,4R,5R)-5-(6-amino-2-fluoro-9H-purin-9-yl)-3,4-dihydroxy-4-methyltetrahydrofuran-2-yl)methyl tetrahydro triphosphate at 50 uM after 4 hrs by LC-MS/MS analysis; type: ADME, cell-based; details: huh-7, 4 h; summary of the method: as §1
[8] = Drug level in human HuH7 cells treated with Ethyl((((2R,3R,4R,5R)-5-(6-amino-2-fluoro-9H-purin-9-yl)-3,4-dihydroxy-4-methyltetrahydrofuran-2-yl)methoxy)(phenoxy)phosphoryl)-L-alaninate at 50 uM after 4 hrs by LC-MS/MS analysis; type: ADME, cell-based; details: huh-7, 4 h; summary of the method: as §1
[9] = molecular target: DNA-directed RNA polymerase, mitochondrial (Homo sapiens) (UniProt O00411); experiment: Activity at human mitochondrial RNA polymerase assessed as compound incorporation into RNA up to 100 uM relative to ATP
Summary of the method: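 Human mitochondrial RNA polymerase (POLRMT) incorporation of nucleoside triphosphate, tested up to 100 μM and expressed as percent incorporation normalized to ATP.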

[10] = Inhibition of HCV C-terminal his-tagged NS5B delta21 RNA dependent RNA polymerase assessed as inhibition of full-length 20mer RNA product formation after 120 mins by PAGE method in presence of 32P-radiolabeled GpG primer; design: species or system Hepacivirus hominis
Summary of the method: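 HCV NS5B polymerase RNA synthesis on a 20mer RNA template, run with increasing triphosphate concentrations up to 100 μM. Products resolved to follow incorporation and pausing sites opposite template uridines.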

[11] = species: Homo sapiens; experiment: Inhibition of host RNA polymerase 2 (unknown origin) up to 100 uM
Summary of the method: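 Host RNA polymerase II was tested with nucleoside triphosphate up to 100 μM. α-Amanitin served as the positive control.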

[12] = Drug level in human HuH7 cells treated with (2R,3R,4R,5R)-2-(6-amino-2-fluoro-9H-purin-9-yl)-5-(hydroxymethyl)-3-methyltetrahydrofuran-3,4-diol at 50 uM after 4 hrs by LC-MS/MS analysis; type: ADME, cell-based; details: huh-7, 4 h; summary of the method: as §1
[13] = Inhibition of host RNA polymerase 2 (unknown origin); design: species or system Homo sapiens
Summary of the method: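 Host RNA polymerase II inhibition assay with the nucleoside triphosphate tested at concentrations up to 100 μM. α-Amanitin was included as the positive control.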

[14] = Drug metabolism in human HuH7 cells assessed as nucleoside diphosphate derivative formation at 50 uM after 4 hrs by LC-MS/MS analysis; type: ADME, cell-based; details: huh-7, 4 h; summary of the method: as §1
[15] = Drug metabolism in human HuH7 cells assessed as nucleoside monophosphate derivative formation at 50 uM after 4 hrs by LC-MS/MS analysis; type: ADME, cell-based; details: huh-7, 4 h; summary of the method: as §1
[16] = Drug metabolism in human HuH7 cells assessed as nucleoside triphosphate derivative formation at 50 uM after 4 hrs by LC-MS/MS analysis; type: ADME, cell-based; details: huh-7, 4 h; summary of the method: as §1
[17] = Drug level in human HuH7 cells treated with Ethyl((((2R,3S,4R,5R)-5-(2-amino-6-(((tert-butoxycarbonyl)amino)oxy)-9H-purin-9-yl)-3,4-dihydroxy-4-methyltetrahydrofuran-2-yl)methoxy)(phenoxy)phosphoryl)-Lalaninate at 50 uM after 4 hrs by LC-MS/MS analysis; type: ADME, cell-based; details: huh-7, 4 h; summary of the method: as §1
[18] = Drug level in human HuH7 cells treated with 2-Amino-6-[N-(t-butyloxycarbonyl)aminoxy]-9H-(2'-C-methyl-beta-D-ribofuranosyl)-purine at 50 uM after 4 hrs by LC-MS/MS analysis; type: ADME, cell-based; details: huh-7, 4 h; summary of the method: as §1

Sequence of DNA-directed RNA polymerase, mitochondrial (Homo sapiens) (O00411 whole entry): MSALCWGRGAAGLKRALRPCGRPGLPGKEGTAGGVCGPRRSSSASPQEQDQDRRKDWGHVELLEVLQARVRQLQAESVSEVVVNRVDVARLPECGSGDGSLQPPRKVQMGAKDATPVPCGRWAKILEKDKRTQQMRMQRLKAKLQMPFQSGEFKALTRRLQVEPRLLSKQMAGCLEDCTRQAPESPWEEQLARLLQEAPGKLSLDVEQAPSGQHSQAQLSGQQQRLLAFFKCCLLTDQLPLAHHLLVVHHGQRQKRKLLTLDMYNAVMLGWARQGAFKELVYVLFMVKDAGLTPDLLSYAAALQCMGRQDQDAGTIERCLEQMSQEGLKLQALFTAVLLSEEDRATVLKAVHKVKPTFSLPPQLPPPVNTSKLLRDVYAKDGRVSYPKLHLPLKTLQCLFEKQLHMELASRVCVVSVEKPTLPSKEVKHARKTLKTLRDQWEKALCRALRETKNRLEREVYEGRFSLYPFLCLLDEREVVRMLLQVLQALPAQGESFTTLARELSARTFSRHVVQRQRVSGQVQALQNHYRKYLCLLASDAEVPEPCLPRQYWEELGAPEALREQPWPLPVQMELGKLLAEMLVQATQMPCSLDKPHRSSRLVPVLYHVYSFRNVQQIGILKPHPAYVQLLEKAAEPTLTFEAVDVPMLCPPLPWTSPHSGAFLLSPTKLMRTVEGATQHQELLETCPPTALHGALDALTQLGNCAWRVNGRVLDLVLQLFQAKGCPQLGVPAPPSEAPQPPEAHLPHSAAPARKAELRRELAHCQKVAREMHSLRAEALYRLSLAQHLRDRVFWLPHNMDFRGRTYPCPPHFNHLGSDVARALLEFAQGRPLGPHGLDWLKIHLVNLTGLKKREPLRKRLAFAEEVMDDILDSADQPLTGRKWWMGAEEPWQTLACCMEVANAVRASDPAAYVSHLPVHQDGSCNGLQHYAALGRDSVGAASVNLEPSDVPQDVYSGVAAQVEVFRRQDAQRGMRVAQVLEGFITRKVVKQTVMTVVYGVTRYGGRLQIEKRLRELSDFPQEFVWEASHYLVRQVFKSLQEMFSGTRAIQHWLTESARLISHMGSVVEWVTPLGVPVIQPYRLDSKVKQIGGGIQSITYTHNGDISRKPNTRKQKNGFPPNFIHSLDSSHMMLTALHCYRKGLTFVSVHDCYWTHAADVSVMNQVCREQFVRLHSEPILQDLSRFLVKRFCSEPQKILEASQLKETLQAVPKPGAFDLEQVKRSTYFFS

Row | EC50 [6] [µM] | EC90 [6] [µM] | Compound | CC50 at 72 h [1] [µM] | CC50 at 96 h [2] [µM] | CC50 at 144 h [3] [µM] | CC50 at 144 h [5] [µM] | further results
1 | 0.3 | 0.9 | CCOC(=O)[C@H](C)NP(=O)(OC[C@H]1O[C@@H](n2cnc3c(ONC(=O)OC(C)(C)C)nc(N)nc32)[C@](C)(O)[C@@H]1O)Oc1ccccc1 (some centres undefined) | > 100 | > 10 | 39 | > 100 | Drug metabolism [4]: metabolite_detected
2 | > 10 | > 10 | C[C@@]1(O)[C@H](O)[C@@H](CO)O[C@H]1n1cnc2c(N)nc(F)nc21 | > 100 | > 10 | > 100 | > 100 | Drug metabolism [7]: metabolite_detected
3 | – | – | C[C@@]1(O)[C@H](O)[C@@H](COP(=O)(O)OP(=O)(O)OP(=O)(O)O)O[C@H]1n1cnc2c(N)nc(F)nc21 | – | – | – | – | Drug metabolism [8]: metabolite_detected; Activity [9]: 11%; Ki [10]: 32 µM; inhibition [11]: inactive; Drug metabolism [12]: metabolite_detected
4 | – | – | CC[C@H](C)[C@@H]1NC(=O)CNC(=O)[C@@H]2Cc3c([nH]c4cc(O)ccc34)[S+]([O-])C[C@H](NC(=O)CNC1=O)C(=O)N[C@@H](CC(N)=O)C(=O)N1C[C@H](O)C[C@H]1C(=O)N[C@@H]([C@@H](C)[C@@H](O)CO)C(=O)N2 (some centres undefined) | – | – | – | – | IC50 [13]: 0.0025 µM
5 | 2.7 | 8.3 | CCOC(=O)[C@H](C)NP(=O)(OC[C@H]1O[C@@H](n2cnc3c(N)nc(F)nc32)[C@](C)(O)[C@@H]1O)Oc1ccccc1 (some centres undefined) | > 100 | > 10 | > 100 | > 100 | Drug metabolism [14]: metabolite_detected; Drug metabolism [15]: metabolite_detected; Drug metabolism [7]: metabolite_detected; Drug metabolism [16]: metabolite_detected
6 | – | – | C[C@@]1(O)[C@H](O)[C@@H](COP(=O)(O)OP(=O)(O)OP(=O)(O)O)O[C@H]1n1cnc2c(=O)[nH]c(N)nc21 [INX-09114] | – | – | – | – | Drug metabolism [17]: metabolite_detected; Drug metabolism [18]: metabolite_detected
7 | 0.9 | 8.4 | CC(C)(C)OC(=O)NOc1nc(N)nc2c1ncn2[C@@H]1O[C@H](CO)[C@@H](O)[C@@]1(C)O | > 100 | > 10 | > 100 | > 100 | Drug metabolism [4]: metabolite_detected

Reference: ChEMBL document CHEMBL3792308, “Synthesis and Evaluation of 2,6-Modified Purine 2'-C-Methyl Ribonucleosides as Inhibitors of HCV Replication” (ACS Med Chem Lett, 2016)
